Experiments:
[1] = system: PT-45; test: Cytotoxicity against human PT45 cells after 72 hrs by MTT assay; type: functional, cell-based; conditions: PT-45, 72 h
How it was run: (§1)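 MTT assay. Cells seeded at 7 × 10³ per well; after 24 h, exponentially growing cells were exposed to compound (final 0.005–100 µM) for 72 h. MTT was added for 4 h, then 10% SDS in 0.01 N HCl for 18 h at 37 °C. Absorbance read at 550 nm; survival given as % of untreated cells. IC50 from 6-8 replicate wells, ≥2 independent experiments.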

[2] = system: HepG2; test: Cytotoxicity against human HepG2 cells after 72 hrs by MTT assay; type: functional, cell-based; conditions: HepG2, 72 h; how it was run: as §1
[3] = Cytotoxicity againat taxol-resistant human A549T24 cells after 72 hrs by MTT assay; type: functional, cell-based; conditions: A549, 72 h
[4] = Cytotoxicity against human H295R cells after 72 hrs by MTT assay; type: functional, cell-based; conditions: NCI-H295R; how it was run: as §1
[5] = system: HeLa; test: Cytotoxicity against human HeLa cells after 72 hrs by MTT assay; type: functional, cell-based; how it was run: as §1
[6] = system: ARO; test: Cytotoxicity against human Aro cells after 72 hrs by MTT assay; type: functional, cell-based; how it was run: as §1
[7] = system: HT-29; test: Cytotoxicity against human HT29 cells after 72 hrs by MTT assay; type: functional, cell-based; conditions: HT-29, 72 h; how it was run: as §1
[8] = system: MCF7; test: Cytotoxicity against human MCF7 cells after 72 hrs by MTT assay; type: functional, cell-based; conditions: MCF7, 72 h; how it was run: as §1
[9] = Cytotoxicity againat taxol-resistant human A549T12 cells after 72 hrs by MTT assay; type: functional, cell-based; conditions: A549, 72 h
[10] = system: OE19; test: Cytotoxicity against human OE19 cells after 72 hrs by MTT assay; type: functional, cell-based; conditions: OE19, 72 h; how it was run: as §1
[11] = system: OVCAR-3; test: Cytotoxicity against human Ovcar3 cells after 72 hrs by MTT assay; type: functional, cell-based; conditions: OVCAR-3, 72 h; how it was run: as §1
[12] = system: OE33; test: Cytotoxicity against human OE33 cells after 72 hrs by MTT assay; type: functional, cell-based; conditions: OE33, 72 h; how it was run: as §1
[13] = system: A549; test: Cytotoxicity against human A549 cells after 72 hrs by MTT assay; type: functional, cell-based; conditions: A549, 72 h
How it was run: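 MTT assay. Cells seeded at 7 × 10³ per well; after 24 h, exponentially growing cells were exposed to compound (final 0.005–100 µM) for 72 h. MTT was added for 4 h, then 10% SDS in 0.01 N HCl for 18 h at 37 °C. Absorbance read at 550 nm; survival given as % of untreated cells.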

[14] = system: A549; test: Cell cycle arrest in human A549 cells assessed as accumulation at G1 phase at 0.1 uM after 24 hrs; type: functional
How it was run: (§2)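 A549 cells grown 24 h in drug-free medium or with compound at 0.1 or 1 µM. Cells were trypsinized, washed twice in PBS, fixed in cold 70% ethanol (30 min, -20 °C), then washed in citrate phosphate buffer and PBS. RNase (100 µg/mL) for 30 min at 37 °C, then propidium iodide (100 µg/mL) for 30 min at room temperature. Flow cytometry at 488/525 nm, ≥15 000 events, 3-4 repeats.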

[15] = system: A549; test: Cell cycle arrest in human A549 cells assessed as accumulation at S phase at 0.1 uM after 24 hrs; type: functional; how it was run: as §2
[16] = system: A549; test: Cell cycle arrest in human A549 cells assessed as accumulation at G1 phase at 1 uM after 24 hrs; type: functional; how it was run: as §2
[17] = system: A549; test: Cell cycle arrest in human A549 cells assessed as accumulation at G2/M phase at 1 uM after 24 hrs; type: functional; how it was run: as §2
[18] = system: A549; test: Cell cycle arrest in human A549 cells assessed as accumulation at sub Go phase at 1 uM after 24 hrs; type: functional
[19] = system: A549; test: Resistance index, ratio of IC50 for A549 cells to IC50 for A549T12 cells; type: functional, Homo sapiens
[20] = system: A549; test: Cell cycle arrest in human A549 cells assessed as accumulation at sub Go phase at 0.1 uM after 24 hrs; type: functional
[21] = system: A549; test: Cell cycle arrest in human A549 cells assessed as accumulation at G2/M phase at 0.1 uM after 24 hrs; type: functional; how it was run: as §2
[22] = system: A549; test: Cell cycle arrest in human A549 cells assessed as accumulation at S phase at 1 uM after 24 hrs; type: functional; how it was run: as §2

Row | Compound | IC50 [1] [nM] | IC50 [2] [nM] | IC50 [3] [nM] | IC50 [4] [nM] | IC50 [5] [nM] | IC50 [6] [nM] | IC50 [7] [nM] | IC50 [8] [nM] | IC50 [9] [nM] | IC50 [10] [nM] | IC50 [11] [nM] | IC50 [12] [nM] | IC50 [13] [nM] | Activity [14] [%] | Activity [15] [%] | Activity [16] [%] | Activity [17] [%] | Activity [18] [%] | Activity [20] [%] | Activity [22] [%] | also measured
1 | CC(=O)O[C@H]1C(=O)[C@@]2(C)[C@H]([C@H](OC(=O)c3ccccc3)[C@]3(O)C[C@H](OC(=O)[C@H](O)[C@@H](NC(=O)c4ccccc4)c4ccccc4)C(C)=C1C3(C)C)[C@]1(OC(C)=O)CO[C@@H]1C[C@@H]2O [PACLITAXEL] | 5 | 300 | 102 | 80 | 8 | 0.2 | 50 | 7 | 60 | 400 | 10 | 200 | – | – | – | – | – | – | – | – | –
2 | Cn1ccc2c3c(=O)cc(-c4ccccc4)[nH]c3ccc21 | 100 | 1000 | 200 | 90 | 100 | 300 | 300 | 400 | 300 | 100 | 700 | 800 | 300 | 66.9 | 8.8 | 15.6 | 74.9 | 0.3 | 6.4 | 9.2 | Ratio IC50 [19]: 1; Activity [21]: 18.2%
3 | O=c1cc(-c2ccccc2)[nH]c2ccc3[nH]ccc3c12 | – | – | – | – | – | – | – | – | – | 1000 | – | 2000 | – | – | – | – | – | – | – | – | –
4 | CCn1ccc2c3c(=O)cc(-c4ccccc4)[nH]c3ccc21 | 30 | 50 | 30 | 30 | 10 | 30 | 30 | 40 | 30 | 80 | 40 | 200 | 30 | 11.7 | 8.1 | 14.1 | 77.3 | 0.4 | 0.6 | 8.1 | Ratio IC50 [19]: 1; Activity [21]: 79.8%
5 | CCN(CC)CCn1ccc2c3c(O)cc(-c4ccccc4)nc3ccc21 | – | – | – | – | – | – | – | – | – | 10000 | – | 16000 | – | – | – | – | – | – | – | – | –
6 | O=c1cc(-c2ccccc2)[nH]c2ccc3c(ccn3Cc3ccccc3)c12 | 80 | 700 | 200 | 400 | 100 | 300 | 400 | 300 | 100 | 500 | 500 | 100 | 100 | 78.9 | 9.7 | 14.6 | 75.8 | 0.5 | 1.1 | 9.4 | Ratio IC50 [19]: 1; Activity [21]: 10.4%
7 | CCCn1ccc2c3c(=O)cc(-c4ccccc4)[nH]c3ccc21 | 50 | 40 | 40 | 20 | 30 | 50 | 200 | 70 | 40 | 50 | 20 | 100 | 50 | 13.6 | 8.7 | 13.5 | 76.9 | 0.3 | 1.3 | 9.6 | Ratio IC50 [19]: 1.2; Activity [21]: 76.2%
8 | CCCCn1ccc2c3c(=O)cc(-c4ccccc4)[nH]c3ccc21 | 40 | 20 | 30 | 10 | 20 | 30 | 30 | 60 | 20 | 7 | 10 | 60 | 30 | 11.8 | 7.7 | 12.9 | 77.6 | 0.4 | 0.2 | 9.2 | Activity [21]: 80.4%
9 | CCCCCn1ccc2c3c(=O)cc(-c4ccccc4)[nH]c3ccc21 | 40 | 30 | 40 | 20 | 20 | 70 | 200 | 80 | 50 | 5 | 20 | 20 | 40 | 12.4 | 7.2 | 15.5 | 75.5 | 0.4 | 1 | 8.8 | Ratio IC50 [19]: 0.8; Activity [21]: 79.6%
10 | O=c1cc(-c2ccccc2)[nH]c2ccc3c(ccn3CC3CC3)c12 | 20 | 20 | 20 | 10 | 20 | 30 | 60 | 40 | 20 | 100 | 10 | 20 | 20 | 16.5 | 7 | 16.3 | 74.6 | 0.3 | 0.4 | 8.6 | Ratio IC50 [19]: 1; Activity [21]: 75.7%
11 | CC[C@]1(O)C[C@H]2CN(CCc3c([nH]c4ccccc34)[C@@](C(=O)OC)(c3cc4c(cc3OC)N(C=O)[C@H]3[C@@](O)(C(=O)OC)[C@H](OC(C)=O)[C@]5(CC)C=CCN6CC[C@]43[C@@H]65)C2)C1 [VINCRISTINE] | 4 | 200 | – | 90 | 5 | 0.3 | 10 | 20 | – | 50 | 20 | 30 | 30 | – | – | 46.8 | 45.2 | 0.5 | – | 7.9 | –

Source: ChEMBL document CHEMBL1137570, “3-substituted 7-phenyl-pyrroloquinolinones show potent cytotoxic activity in human cancer cell lines” (J Med Chem, 2007)
